High-throughput results: PubChem BioAssay, Sanford-Burnham Center for Chemical Genomics
Most compounds without a hit are left out; they make up all but 2.4% or so of the library.
DNMT1 block: inhibitors of human DNMT1; DNMT1 molecular beacon, Hinp1I cleavage, fluorescence; inhibition (reported as % activation of signal), % at 10 µM; 360,000 compounds, 0.83% hits; in the data active = inhibition above about 50%
Scp-1 inhibitor: inhibitors of human Scp-1 phosphatase. 340,000 compounds, 0.88% hits. inhibition, % at 20 µM. AID 493091. Recombinant Scp1, phosphopeptide, malachite green phosphate absorbance. Q9GZU7;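 active = inhibition above about 50% at 20 µM, limit read from the data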;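 also: plate controls were DMSO wells with enzyme for no effect and wells lacking enzyme for full effect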
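Material – SCP-1 phosphatase catalytic domain, residues 76-261 · Buffer or medium – Acidic Tris acetate buffer with magnesium and detergent · Also added – Phospho 17-mer peptide substrate · Compound – single 20 µM dose, 1% DMSO · Times – 45 min room-temperature reaction, 5 min colour, 30 min stabiliser · Technique – Phosphate-binding colour reagent, absorbance read at 630 nm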
SUMO1 PPI mod: modulators of human SUMO1-mediated protein-protein interactions; P63165; SUMO1 binding to a labelled peptide, TR-FRET, 1 h; inhibition, % at 20 µM; 360,000 compounds, 0.33% hits; AID 602429; in the data active = inhibition above about 37%
NadD block: NadD (S. aureus) enzyme inhibition; purified NadD enzyme, colorimetric absorbance read-out; inhibition, % at 20 µM; 360,000 compounds, 0.78% hits; in the data active = inhibition above about 26%
LMPTP block: blocks human LMPTP phosphatase | P24666 | recombinant LMPTP-A, OMFP fluorogenic substrate, fluorescence intensity | inhibition, % at 20 µM | 360,000 compounds, 0.22% hits;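 active = compounds that cut the enzyme signal by at least half of the control window in the single-dose screen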;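 also: plate controls were DMSO wells with enzyme plus substrate for no effect and substrate without enzyme for full effect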
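material = LMPTP-A | quantity = 0.625 nM enzyme | reagent = OMFP substrate, 400 µM final | buffer or medium = Bis-Tris pH 6.0, DTT, detergent | detection = endpoint fluorescence intensity from OMFP dephosphorylation | dosing = single 20 µM dose | read-out basis = % inhibition relative to no-enzyme and uninhibited control wells | control set = no-enzyme and uninhibited controls | timing = 50 min at room temperature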
STEP inh: blocks human striatal-enriched tyrosine phosphatase; P54829; recombinant STEP, OMFP fluorogenic substrate, fluorescence; inhibition, % at 20 µM; 360,000 compounds, 0.25% hits;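 active = inhibition at 20 µM, scaled per plate between control wells, above about 37%, limit read from the data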;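 also: 0% = DMSO with enzyme and substrate and 100% = substrate only without enzyme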
Target sequence (P54829 whole entry, looked up): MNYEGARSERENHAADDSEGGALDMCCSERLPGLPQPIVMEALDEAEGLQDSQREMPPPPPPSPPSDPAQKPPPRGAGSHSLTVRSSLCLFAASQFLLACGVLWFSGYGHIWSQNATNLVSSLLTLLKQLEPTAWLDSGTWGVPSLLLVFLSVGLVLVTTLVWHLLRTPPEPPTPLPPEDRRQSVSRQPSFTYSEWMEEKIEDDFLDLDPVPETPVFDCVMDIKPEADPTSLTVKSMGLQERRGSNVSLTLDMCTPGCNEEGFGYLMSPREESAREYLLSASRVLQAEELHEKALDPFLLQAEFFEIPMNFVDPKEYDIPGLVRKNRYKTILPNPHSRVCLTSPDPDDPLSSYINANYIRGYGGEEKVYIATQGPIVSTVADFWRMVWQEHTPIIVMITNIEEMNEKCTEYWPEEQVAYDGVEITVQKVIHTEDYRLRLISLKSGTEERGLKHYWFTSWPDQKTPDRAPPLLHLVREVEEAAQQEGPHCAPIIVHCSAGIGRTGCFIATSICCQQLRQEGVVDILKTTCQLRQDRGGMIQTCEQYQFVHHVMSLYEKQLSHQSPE
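Assay system: isolated STEP enzyme. Buffer or medium: pH 6.0 Bis-Tris with DTT and Tween 20. Also added: fluorogenic phosphatase substrate OMFP at 25 µM final. Dosing: 20 µM, 1% DMSO. Timing: 20 min reaction, room temperature, in the dark. Measured by: fluorescence intensity, excitation 480 nm, emission 540 nm. Evaluation: normalized % inhibition.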
DNMT1 confirm: confirmation of human DNMT1 inhibitors; shares compounds with DNMT1 block; DNMT1 molecular beacon HinP1I cleavage, fluorescence; inhibition, % at 10 µM; 2,300 compounds, 8% hits; AID 602385;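 active = average inhibition of at least 30% in the single-concentration confirmation test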
Beacon interf: beacon fluorescence artifact counter-screen | shares compounds with DNMT1 block | DNMT1 molecular beacon spectral interference counterscreen, fluorescence 485/520 | activation (fluorescence interference), % at 10 µM | 2,300 compounds, 1% hits;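 active = activation of at least 30% at 10 µM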;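 also: DNMT1 catalytic domain with a HinP1I cleavage step and a FAM/dabcyl DNA beacon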
Active calls of the source: *; x = no result shown.

SMILES	DNMT1 block	Scp-1 inhibitor	SUMO1 PPI mod	NadD block	LMPTP block	STEP inh	DNMT1 confirm	Beacon interf
Cc1ccc(Cn2c(SCc3cccnc3)nc3c2c(=O)n(C)c(=O)n3C)cc1	108*	-6	0	3	2	6	7	5
CSCCC(C(=O)Nc1c(C)cccc1C)N1CCC(Cc2ccccc2)CC1 (stereo unspecified)	5	x	1	-4	2	-1	x	x
CCN1C(=O)[C@H]2[C@@H](c3ccc(C(F)(F)F)cc3)N[C@]3(CCCN(Cc4ccc(Cl)cc4)C3=O)[C@H]2C1=O	-2	x	5	11	0	-1	x	x
CN(CC(=O)Nc1ccc(Cl)cc1)CC(=O)Nc1sc2c(c1C(N)=O)CCC2	-11	x	9	2	1	-1	x	x
O=C(c1ccccc1)C1OC1C(=O)c1ccccc1 (stereo unspecified)	50*	-10	9	-4	3	4	9	10
CN(CC(=O)Nc1cccc(F)c1)C(=O)CN1c2cccc3cccc(c23)S1(=O)=O	53*	43	-7	9	16	0	1	1
Cc1ccc(S(=O)(=O)N=Nc2c(O)[nH]c3ccccc23)cc1	-3	-1	-14	-1	0	0	x	x
CCN(CC(=O)Nc1ccc(OC)cc1)C(=O)C1CCN(C(=O)c2ccc(Cl)cc2)CC1	0	-5	-45	0	-10	-2	x	x
CC1CCCN(C(=O)Cn2nnc(-c3ccccc3F)n2)C1 (stereo unspecified)	1	-4	2	-2	-2	-2	x	x
COc1ccc(C(=O)C[n+]2ccc3c(c2)nnn3-c2ccccc2)cc1	-1	5	-32	0	2	1	x	x
CC(=O)NC(CC(=O)NC(C)c1ccc(Cl)cc1Cl)c1ccccc1 (stereo unspecified)	68*	-4	1	-4	-1	-1	0	2
CCOC(=O)c1ccc(NC(=O)NCCc2cnc[nH]2)cc1	-1	-2	-2	7	-6	3	x	x
Cc1ccc(C(=O)NCC2CCCN2S(=O)(=O)c2cccs2)cc1C (stereo unspecified)	-4	-6	2	-6	0	3	x	x
CCOCCCn1c(=N)c(C(N)=S)cc2c(=O)n3cccc(C)c3nc21	32	2	-1	29	22	2	x	x
CN(C)C1C(=O)c2ccccc2C1=O	-1	-7	-4	4	-2	-5	x	x
CCc1nc2c(OCCn3cccc3)cccn2c1N(C)C(=O)c1ccccc1F	-5	x	-1	2	3	-1	x	x
[O-][n+]1c2ccccc2[n+]([O-])c2cc(O)ccc21	56*	57*	21	-4	20	11	2	1
O=C(CCl)N1N=C(c2ccco2)CC1c1ccco1 (stereo unspecified)	87*	40	12	5	8	16	5	6
Cc1cccc(N=C2NC(=O)/C(=C/C=C/c3ccco3)S2)c1C	94*	66*	40*	72*	27	4	10	3
Cc1ccc(CNC(=O)C(=O)NCC2OCCCN2S(=O)(=O)c2ccc(F)cc2)cc1 (stereo unspecified)	3	-1	0	-5	0	2	x	x
COc1cc(S(=O)(=O)NCCOC23CC4CC(CC(C4)C2)C3)c(OC)cc1Cl	107*	-7	2	-6	0	1	-2	3
COc1ccc2[nH]c(C(=O)NCc3ccccc3)c(C)c2c1	70*	-9	-7	-7	0	-2	-2	4
Cc1cccc(NC(=O)CSCC(=O)Nc2ccccc2C(=O)NC2CC2)c1	-1	-5	3	1	-1	1	x	x
O=C(CCc1nc2ccccc2c(=O)[nH]1)Nc1nnc(SCc2ccc(F)cc2)s1	64*	-1	7	3	5	1	2	77*
O=C(c1cc2cc(Cl)ccc2oc1=O)N1CCN(c2ccccn2)CC1	89*	0	-6	3	1	1	-2	2
SMILES	DNMT1 block	Scp-1 inhibitor	SUMO1 PPI mod	NadD block	LMPTP block	STEP inh	DNMT1 confirm	Beacon interf
COc1ccc(NC(=O)CCC(=O)c2ccc(-c3ccccc3)cc2)cc1	8	1	1	4	1	8	x	x
C/C(=N\NC(=O)CSc1nc2nc(C)cc(C)n2n1)c1ccccc1	1	-3	4	-2	-2	4	x	x
CCOc1ccc(C2C(C(=O)c3ccc(C)o3)=C(O)C(=O)N2c2cc(C)on2)cc1OC (stereo unspecified)	1	-6	-8	4	0	0	x	x
O=C1Nc2ccc3c(c2C1=Cc1cc2c(cc1Br)OCO2)OCO3	67*	15	1	9	21	3	1	1
Cc1ccc(NC(=O)CN(C)C(=O)c2nn(C)c(=O)c3ccccc23)cc1	1	-7	-1	0	-1	2	x	x
CC1C=CC(C)C(C(=O)c2ccccc2)C1C(=O)c1ccccc1 (stereo unspecified)	6	x	8	-9	2	3	x	x
O=C(Nc1nnc(-c2ccccc2F)s1)Nc1ccccc1F	53*	2	1	11	-2	1	3	3
Cc1ccc(NC(=O)CCC(=O)OCC(=O)c2ccc(-c3ccccc3)cc2)cc1	51*	-4	3	8	1	0	5	0
COc1ccc(C2CC(c3ccccc3C(F)(F)F)=NN2c2ccc(S(N)(=O)=O)cc2)cc1 (stereo unspecified)	65*	4	7	12	2	-4	15	12
CC(C)(C)C(=O)Nc1nnc(CC(=O)NCc2ccccc2)s1	61*	-3	-2	1	0	10	7	4
COc1ccc(C2c3c(-c4ccccc4O)n[nH]c3C(=O)N2Cc2ccco2)cc1 (stereo unspecified)	66*	-14	-1	6	3	0	1	2
O=C(O)c1cc(-c2ccco2)nn1-c1ccc(Cl)cc1	96*	67*	25	7	11	11	12	3
CC1=NN(c2ccccc2)C(=O)C1N=Nc1cccc(O)c1 (stereo unspecified)	-9	-2	-24	-5	5	0	x	x
C/C=C/C(=O)N1CC2(CC(c3cccc(NC(=O)CC)c3)=NO2)C[C@H]1C(N)=O (stereo partly specified)	2	4	6	3	-3	-2	x	x
Cc1cccc(NS(=O)(=O)c2cccc(C(=O)NCCCN3CCOCC3)c2)c1	1	-3	-24	-2	-10	-1	x	x
CCn1nnnc1NCc1ccc(N2CCCC2)cc1	82*	-2	0	29	60*	4	4	3
CC1(C)CN(c2cccc(Br)c2)C1=O	-2	-4	-3	-5	-2	0	x	x
